Assays:
[1] = system: Cladosporium cladosporioides; experiment: Antifungal activity against Cladosporium cladosporioides after 72 hrs; format: functional
Method in brief: (§1)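 TLC bioautography: compounds applied to TLC plates, sprayed with a fungal spore suspension in glucose and salt solution, incubated 72 h in darkness in a moistened chamber at 25 °C. Clear inhibition zones against a dark background read as the minimum amount (µg) inhibiting growth on the plate. Strains: C. cladosporioides SPC 140, C. sphaerospermum SPC 491. Nystatin and miconazole positive controls; ampicillin and chloramphenicol negative controls.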

[2] = system: Cladosporium sphaerospermum; experiment: Antifungal activity against Cladosporium sphaerospermum after 72 hrs; format: functional; method in brief: as §1

Row | Compound | MIC [1] [µg] | MIC [2] [µg]
1 | CC(=O)OC(C)(C)CNC(=O)/C=C/C=C/c1ccc2c(c1)OCO2 [CORCOVADINE] | 1 | 1
2 | CC(=O)OC(C)(C)CNC(=O)/C=C\C=C/c1ccc2c(c1)OCO2 [ISOCORCOVADINE] | 2.5 | 1
3 | CC(C)CNC(=O)/C=C\C=C/c1ccc2c(c1)OCO2 [ISOPIPERLONGUMININE] | 0.25 | 0.25
4 | Clc1ccc(COC(Cn2ccnc2)c2ccc(Cl)cc2Cl)c(Cl)c1 (stereo not drawn) [MICONAZOLE] | 1 | 1
5 | CC(C)CNC(=O)/C=C/C=C/c1ccc2c(c1)OCO2 [PIPERLONGUMININE] | 1 | 1
6 | COc1c(OC)c(OC)c2c3c(cc4ccccc42)NC(=O)c13 [PIPEROLACTAM C] | 5 | 50
7 | COc1ccc(C/C=C/C=C/C(=O)NCC(C)C)cc1 [PIPEROVATINE] | 1 | 1
8 | CC(C)CNC(=O)/C=C/C=C\c1ccc2c(c1)OCO2 [SCUTIFOLAMIDE A] | 5 | 5
9 | NYSTATIN | 1 | 1
